From ChEMBL document CHEMBL1136891, “1,3-dialkyl-8-N-substituted benzyloxycarbonylamino-9-deazaxanthines as potent adenosine receptor ligands: Design, synthesis, structure-affinity and structure-selectivity relationships” (Bioorg Med Chem, 2009) come the findings set out here.

Values after ≈ are worked out from the molar mass of the structure shown.

In data set [1] the target is T1, Adenosine receptor A2b (Homo sapiens, UniProt P29275).
T1 sequence (P29275 whole entry): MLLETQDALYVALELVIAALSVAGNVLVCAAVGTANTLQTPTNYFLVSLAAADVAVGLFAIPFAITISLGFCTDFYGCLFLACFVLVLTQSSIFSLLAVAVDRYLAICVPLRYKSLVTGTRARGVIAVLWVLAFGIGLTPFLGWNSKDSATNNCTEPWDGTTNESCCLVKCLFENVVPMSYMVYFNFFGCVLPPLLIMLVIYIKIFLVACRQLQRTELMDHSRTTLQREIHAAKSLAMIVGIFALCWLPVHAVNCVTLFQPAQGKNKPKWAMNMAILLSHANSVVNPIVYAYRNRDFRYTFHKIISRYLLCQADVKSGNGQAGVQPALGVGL
The data set is described as follows: Displacement of [3H]DPCPX from human recombinant adenosine A2B receptor expressed in HEK293 cells by beta scintillation counter. The format is cell-based. The procedure, abridged:
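Competition binding on membranes from transfected HEK-293 cells expressing hA2B, using 35 nM [3H]DPCPX. Non-specific binding was defined with NECA. Incubation was 30 min at 25 °C, followed by filtration and scintillation counting. Ki values are means of two independent experiments in duplicate.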
(Loss of bound radioactivity is the signal in a displacement assay; it reports binding, not function.)

Data set [2] deals with T2, Adenosine receptor A2a (Homo sapiens, UniProt P29274). The data set is described as follows: Displacement of [3H]ZM241385 from human recombinant adenosine A2A receptor expressed in HeLa cells by beta scintillation counter. It is filed as cell-based.
The next data set is filed under the species Homo sapiens. Put plainly: Selectivity index, ratio of Ki for human recombinant adenosine A2A receptor to Ki for human recombinant adenosine A2B receptor. The essentials:
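Competition binding on membranes at 25 °C for 30 min, then filtration and beta scintillation counting. hA2A: transfected HeLa cells, 3 nM [3H]ZM241385, non-specific binding with 50 µM NECA. hA2B: transfected HEK-293 cells, 35 nM [3H]DPCPX, non-specific binding with 400 µM NECA. Ki values are means of two independent duplicate experiments. SI = Ki hA2A / Ki hA2B.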

In data set [3] the target is T2, Adenosine receptor A2a. Put plainly: Displacement of [3H]ZM241385 from human recombinant adenosine A2A receptor expressed in HeLa cells at 1 uM by beta scintillation counter.
Data set [4] addresses T3, Adenosine receptor A2b (Homo sapiens) (UniProt P29275).
T3 sequence (whole entry): T1 sequence (P29275 whole entry)
Put plainly: Displacement of [3H]DPCPX from human recombinant adenosine A2B receptor expressed in HEK293 cells at 1 uM by beta scintillation counter. It is filed as cell-based.

Another data set concerns the target T4, Adenosine receptor A1 (Homo sapiens, UniProt P30542).
T4 sequence (P30542 whole entry): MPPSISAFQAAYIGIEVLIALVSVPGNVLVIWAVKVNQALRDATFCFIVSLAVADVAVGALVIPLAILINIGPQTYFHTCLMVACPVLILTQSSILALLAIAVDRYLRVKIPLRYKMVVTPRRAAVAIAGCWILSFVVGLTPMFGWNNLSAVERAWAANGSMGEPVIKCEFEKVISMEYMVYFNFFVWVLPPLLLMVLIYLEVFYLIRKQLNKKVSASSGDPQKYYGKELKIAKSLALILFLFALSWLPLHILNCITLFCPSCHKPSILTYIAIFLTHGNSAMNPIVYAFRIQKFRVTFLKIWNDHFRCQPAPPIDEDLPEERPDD
Put plainly: Displacement of [3H]DPCPX from human recombinant adenosine A1 receptor expressed in CHO cells by beta scintillation counter. The format is cell-based. The procedure, abridged:
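Membranes from CHO cells expressing hA1, labelled with 2 nM [3H]DPCPX. Non-specific binding was defined with excess (R)-PIA. Incubated 25 °C for 60 min, then filtered and counted. Ki values are means of two independent experiments with duplicate points.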

The target of a further data set is T5, Adenosine receptor A3 (Homo sapiens, UniProt P0DMS8).
T5 sequence (P0DMS8 whole entry): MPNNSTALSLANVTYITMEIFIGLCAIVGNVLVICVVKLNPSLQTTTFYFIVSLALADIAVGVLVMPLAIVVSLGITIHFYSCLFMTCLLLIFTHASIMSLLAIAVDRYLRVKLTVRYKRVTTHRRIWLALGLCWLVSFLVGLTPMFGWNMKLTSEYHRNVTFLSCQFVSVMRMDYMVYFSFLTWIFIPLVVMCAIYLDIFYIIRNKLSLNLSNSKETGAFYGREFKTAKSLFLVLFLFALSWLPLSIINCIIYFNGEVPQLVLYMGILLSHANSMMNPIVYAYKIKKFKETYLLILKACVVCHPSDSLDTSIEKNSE
Put plainly: Displacement of [3H]NECA from human recombinant adenosine A3 receptor expressed in HeLa cells by beta scintillation counter. It is filed as cell-based. The essentials: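 HeLa-hA3 membranes labelled with 30 nM [3H]NECA. Non-specific binding was defined with (R)-PIA. Incubation was 180 min at 25 °C, then filtration and scintillation counting. Ki values are means of two independent experiments with duplicate points.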

Data set [5] in a line: Solubility in water. It is filed as physicochemical. The essentials: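 Compound stock at 1 mg/ml in DMSO, added in small portions (typically 14 additions) to 50 mM Tris/HCl pH 7.4 at room temperature, keeping final DMSO below 5%. Precipitation was detected as light-scattering absorbance at 600–820 nm. The solubility limit was taken from a bilinear fit of absorbance versus DMSO added. Mean ± SEM of two assays.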

Data set [6] deals with Adenosine receptor A2a (Rattus norvegicus, UniProt P30543). Put plainly: Antagonist activity at adenosine A2A receptor in Wistar-Kyoto rat aorta assessed as inhibition of phenylephrine-induced contraction treated 30 mins before phenylephrine challenge measured after 60 mins.
Data set [7] has as its target T6, Adenosine receptor A2b (Rattus norvegicus, UniProt P29276).
T6 sequence (P29276 whole entry): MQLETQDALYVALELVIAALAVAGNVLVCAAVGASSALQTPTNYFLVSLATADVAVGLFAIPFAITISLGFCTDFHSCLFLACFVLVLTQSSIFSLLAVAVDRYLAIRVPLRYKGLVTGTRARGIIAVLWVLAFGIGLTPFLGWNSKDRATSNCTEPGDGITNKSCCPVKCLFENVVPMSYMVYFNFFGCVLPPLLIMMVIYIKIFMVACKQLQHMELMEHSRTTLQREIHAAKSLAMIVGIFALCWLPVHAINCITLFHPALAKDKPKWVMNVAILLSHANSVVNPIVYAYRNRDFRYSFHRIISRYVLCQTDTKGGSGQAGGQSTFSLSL
The data set is described as follows: Antagonist activity at adenosine A2B receptor in Wistar-Kyoto rat colon assessed as inhibition of NECA-induced relaxation after 30 mins. The note with it: read-out: pA2 (converted).

T2 sequence (P29274 whole entry): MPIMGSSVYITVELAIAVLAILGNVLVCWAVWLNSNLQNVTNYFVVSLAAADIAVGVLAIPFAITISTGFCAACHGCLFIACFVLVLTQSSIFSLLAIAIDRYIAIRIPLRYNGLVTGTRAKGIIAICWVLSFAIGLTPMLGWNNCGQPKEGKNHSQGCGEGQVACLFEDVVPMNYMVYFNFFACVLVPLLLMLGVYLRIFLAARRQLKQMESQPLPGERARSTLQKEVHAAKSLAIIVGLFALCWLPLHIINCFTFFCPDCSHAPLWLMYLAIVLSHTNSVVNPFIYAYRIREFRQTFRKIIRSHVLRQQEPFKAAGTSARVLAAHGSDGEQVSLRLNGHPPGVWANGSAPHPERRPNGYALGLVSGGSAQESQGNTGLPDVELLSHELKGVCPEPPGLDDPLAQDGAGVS
Adenosine receptor A2a (Rattus norvegicus, UniProt P30543), sequence (P30543 whole entry): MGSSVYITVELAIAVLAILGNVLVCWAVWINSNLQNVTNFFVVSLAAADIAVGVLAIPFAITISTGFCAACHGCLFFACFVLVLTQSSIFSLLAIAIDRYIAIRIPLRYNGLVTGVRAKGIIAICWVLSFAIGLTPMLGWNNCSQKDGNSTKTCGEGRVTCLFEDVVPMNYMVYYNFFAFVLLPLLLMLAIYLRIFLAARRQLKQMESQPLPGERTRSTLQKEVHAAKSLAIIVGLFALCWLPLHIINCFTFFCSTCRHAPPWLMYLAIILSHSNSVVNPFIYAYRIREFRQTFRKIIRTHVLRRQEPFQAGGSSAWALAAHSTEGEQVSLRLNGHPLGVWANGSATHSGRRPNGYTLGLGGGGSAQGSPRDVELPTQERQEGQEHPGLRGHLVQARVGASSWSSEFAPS

Take `CCCn1c(=O)c2[nH]c(-c3ccc(COC(=O)Nc4ccsc4)cc3)cc2n(CCC)c1=O`: the Ki – broadly, a dissociation constant, usually derived from enzyme kinetics or from competition with a known ligand – at Adenosine receptor A2b [1] is 501 nM; on Adenosine receptor A2a [2] it was 3310 nM. In the data set filed under Homo sapiens, the Ratio Ki came to 6.6.
In the same order, the values of `CCCn1c(=O)c2[nH]c(-c3ccc(COC(=O)Nc4ccon4)cc3)cc2n(CCC)c1=O` are 1.7 nM, 21.9 nM and 12.9.
As to `CCCn1c(=O)c2[nH]c(-c3ccc(COC(=O)Nc4ccccc4)cc3)cc2n(C)c1=O`, the inhibition constant Ki on Adenosine receptor A2b [1] came out at 13.8 nM. Also, the inhibition (as a rule, the percentage by which the read-out fell short of the control) at Adenosine receptor A2a [3] stood at 15%.
As for `CCCn1c(=O)c2[nH]c(-c3ccc(COC(=O)N4CCN(c5ccccc5)CC4)cc3)cc2n(CCC)c1=O`, the Ki at Adenosine receptor A2a [2] was found to be 447 nM. The inhibition in [4] was found to be 46%.
Consider `Cn1c(=O)c2[nH]c(-c3ccc(COC(=O)Nc4ccccn4)cc3)cc2n(C)c1=O`, for which the Ki was 81.3 nM on Adenosine receptor A2b [1] and 490 nM on Adenosine receptor A2a [2]. Also, the Ratio Ki in the data set filed under Homo sapiens was found to be 6.
Take `CCCn1c(=O)c2[nH]c(-c3ccc(COC(=O)Nc4ccc(F)cc4)cc3)cc2n(CCC)c1=O`: the Ki stood at 2 nM at Adenosine receptor A2b [1], 118 nM at Adenosine receptor A2a [2], 0.4 nM at Adenosine receptor A1 and 71 nM on Adenosine receptor A3. Further, the Ratio Ki in the data set listed under Homo sapiens came out at 59.
Consider `CCCn1c(=O)c2[nH]c(-c3ccc(COC(=O)N4CCN(c5ccc(F)cc5)CC4)cc3)cc2n(CCC)c1=O`, for which the Ki at Adenosine receptor A2b [1] worked out at 42.7 nM; at Adenosine receptor A2a [2], 50.1 nM. For the same compound, the Ratio Ki in the data set listed under Homo sapiens came out at 1.2.
`Cn1c(=O)c2[nH]c(-c3ccc(COC(=O)NCc4ccccc4)cc3)cc2n(C)c1=O`: the inhibition constant Ki at Adenosine receptor A2b [1] came out at 16.2 nM; on Adenosine receptor A2a [2] it was 1000 nM. Moreover, in the data set filed under Homo sapiens, the Ratio Ki was 61.6.
The corresponding values for `Cn1c(=O)c2[nH]c(-c3ccc(COC(=O)Nc4ccco4)cc3)cc2n(C)c1=O` are 3.2 nM, 18.2 nM and 5.6.
In the case of `Cn1c(=O)c2[nH]c(-c3ccc(COC(=O)Nc4ccc(F)cc4)cc3)cc2n(C)c1=O`, the Ki on Adenosine receptor A2b [1] was determined as 9.5 nM; on Adenosine receptor A2a [2], 72.4 nM; on Adenosine receptor A1, 17.8 nM; on Adenosine receptor A3, 871 nM. Also, the Ratio Ki in the data set listed under Homo sapiens stood at 7.6.
For the compound `CCCn1c(=O)c2[nH]c(-c3ccc(COC(=O)Nc4ccccc4)cc3)cc2n(CCC)c1=O`, the Ki on Adenosine receptor A2b [1] came out at 7.1 nM; at Adenosine receptor A2a [2] it was 28.8 nM; at Adenosine receptor A1, 20.4 nM; on Adenosine receptor A3, 331 nM. In the data set listed under Homo sapiens, the Ratio Ki came out at 4.1. Also, in data set [5], the solubility (as a rule, the dissolved amount per volume that the medium holds) turned out to be 27 µg/mL (≈ 58.6 µM).
For the compound `CCCn1c(=O)c2[nH]c(-c3ccc(COC(=O)N4CCN(c5cccc(Cl)c5)CC4)cc3)cc2n(CCC)c1=O`, the inhibitory constant (Ki) at Adenosine receptor A2b [1] amounted to 24 nM; at Adenosine receptor A2a [2], 28.2 nM. The Ratio Ki in the data set listed under Homo sapiens is 1.2.
The corresponding values for `CCCn1c(=O)c2[nH]c(-c3ccc(COC(=O)Nc4cnccn4)cc3)cc2n(CCC)c1=O` are 7.8 nM, 35.5 nM and 4.6.
Turning to `Cn1c(=O)c2[nH]c(-c3ccc(COC(=O)Nc4ccsc4)cc3)cc2n(C)c1=O`, the inhibitory constant (Ki) on Adenosine receptor A2b [1] turned out to be 0.8 nM; on Adenosine receptor A2a [2] it was 10.5 nM; at Adenosine receptor A1, 10 nM; at Adenosine receptor A3, 363 nM. Besides, the Ratio Ki in the data set listed under Homo sapiens came to 12.6. In addition, the concentration in solution in data set [5] (solubility) was 21.5 µg/mL (≈ 52.4 µM). For the same compound, the results for the Kb at Adenosine receptor A2a [6] and on Adenosine receptor A2b [7] were 28.2 nM and 2.19 nM, respectively.
For the compound `CCCn1c(=O)c2[nH]c(-c3ccc(COC(=O)Nc4cccs4)cc3)cc2n(CCC)c1=O`, the inhibition constant Ki at Adenosine receptor A2b [1] is 602 nM; at Adenosine receptor A2a [2], 2240 nM. Besides, the Ratio Ki in the data set listed under Homo sapiens came to 3.7.
The corresponding values for `Cn1c(=O)c2[nH]c(-c3ccc(COC(=O)N4CCc5ccccc5C4)cc3)cc2n(C)c1=O` are 2.1 nM, 43.7 nM and 20.4.
As to `Cn1c(=O)c2[nH]c(-c3ccc(COC(=O)Nc4ccccc4)cc3)cc2n(C)c1=O`, the inhibition constant (Ki) came out at 2.8 nM on Adenosine receptor A2b [1], 34.7 nM on Adenosine receptor A2a [2], 2.2 nM at Adenosine receptor A1 and 275 nM on Adenosine receptor A3. Besides, in the data set filed under Homo sapiens, the Ratio Ki came to 12.6.
Turning to `Cn1c(=O)c2[nH]c(-c3ccc(COC(=O)N4CCN(c5ccccc5)CC4)cc3)cc2n(C)c1=O`, the Ki on Adenosine receptor A2b [1] was found to be 11.5 nM; at Adenosine receptor A2a [2] it was 132 nM. In the data set listed under Homo sapiens, the Ratio Ki was 11.5.
On to `Cn1c(=O)c2[nH]c(-c3ccc(COC(=O)Nc4cccs4)cc3)cc2n(C)c1=O`, for which the Ki turned out to be 1 nM at Adenosine receptor A2b [1] and 15.1 nM on Adenosine receptor A2a [2]. In addition, the Ratio Ki in the data set filed under Homo sapiens came to 15.1.
In the same order, the values of `CCCn1c(=O)c2[nH]c(-c3ccc(COC(=O)Nc4cc[nH]n4)cc3)cc2n(CCC)c1=O` are 5.9 nM, 10 nM and 1.7.
